From ChEMBL document CHEMBL1150283, “Synthesis, cytostatic and anti-HIV evaluations of the new unsaturated acyclic C-5 pyrimidine nucleoside analogues” (Bioorg Med Chem, 2008)

Key:
SW-620 = test: Antiproliferative activity against human SW620 cells after 3 days by MTT assay; assay type: functional, cell-based; conditions: SW-620, 72 h
Procedure, shortened: (§1)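 Monolayers grown in DMEM with 10% FBS, 2 mM L-glutamine, penicillin/streptomycin at 37 °C, 5% CO2. Seeded at 1 × 10⁴ to 3 × 10⁴ cells/mL, then exposed 72 h to five 10-fold dilutions (10⁻⁸ to 10⁻⁴ M) from 0.04 M DMSO stocks, with a solvent control. MTT added for 4 h, formazan dissolved in DMSO, A570 read. Percentage growth taken against time-zero and untreated OD. Quadruplicates in three experiments; IC50 by linear regression.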

CCRF-CEM = test: Antiproliferative activity against human CEM cells after 3 days by MTT assay; assay type: functional, cell-based; conditions: 72 h
[1] = Cytotoxicity against human WI38 cells after 3 days by MTT assay; assay type: cell-based; conditions: WI-38, 72 h; procedure, shortened: as §1
[2] = Antiproliferative activity against human Molt4/C8 cells after 3 days by MTT assay; assay type: functional, cell-based; conditions: MOLT-4, 72 h
HepG2 = test: Antiproliferative activity against human HepG2 cells after 3 days by MTT assay; assay type: functional, cell-based; conditions: HepG2, 72 h; procedure, shortened: as §1
HeLa = test: Antiproliferative activity against human HeLa cells after 3 days by MTT assay; assay type: functional, cell-based; conditions: 72 h; procedure, shortened: as §1
[3] = tested on: Human immunodeficiency virus 2; test: Antiviral activity against HIV2 assessed as inhibition of virus-induced cytopathogenicity in CEM cells; assay type: functional, organism-based; conditions: Human immunodeficiency virus 2, CCRF-CEM
Procedure, shortened: (§2)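 CEM cell cultures infected with HIV-1 or HIV-2. Virus-induced cytopathicity scored as syncytia formation.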

L1210 = test: Antiproliferative activity against mouse L1210 cells after 2 days by MTT assay; assay type: functional, cell-based; conditions: L1210, 48 h
[4] = tested on: Human immunodeficiency virus 1; test: Antiviral activity against HIV1 assessed as inhibition of virus-induced cytopathogenicity in CEM cells; assay type: functional, organism-based; conditions: Human immunodeficiency virus 1, CCRF-CEM; procedure, shortened: as §2
MCF7 = test: Antiproliferative activity against human MCF7 cells after 3 days by MTT assay; assay type: functional, cell-based; conditions: MCF7, 72 h; procedure, shortened: as §1
MIA PaCa-2 = test: Antiproliferative activity against human MiaPaCa2 cells after 3 days by MTT assay; assay type: functional, cell-based; conditions: MIA PaCa-2, 72 h; procedure, shortened: as §1
Influenza A virus H3N2 = test: Antiviral activity against influenza A virus H3N2 assessed as inhibition of virus-induced cytopathogenicity in MDCK cells; assay type: functional, organism-based
Procedure, shortened: (§3)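 Cytopathicity-reduction assay: Coxsackie B4 virus in HeLa cell cultures; influenza A (H3N2) in MDCK cell cultures. Virus-induced cytopathicity is scored at the time point when untreated virus-exposed cultures reach full cytopathic effect.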

Human alphaherpesvirus 3 = test: Antiviral activity against Varicella-Zoster virus assessed as inhibition of virus-induced cytopathogenicity in HEL cells; assay type: functional, organism-based; conditions: Human alphaherpesvirus 3, HEL
Coxsackievirus B4 = test: Antiviral activity against Coxsackie B4 virus assessed as inhibition of virus-induced cytopathogenicity in HeLa cells; assay type: functional, organism-based; conditions: Enterovirus B; procedure, shortened: as §3

SMILES	IC50 (SW-620) [µM]	IC50 (CCRF-CEM) [µM]	IC50 [1] [µM]	IC50 [2] [µM]	IC50 (HepG2) [µM]	IC50 (HeLa) [µM]	EC50 [3] [µM]	IC50 (L1210) [µM]	EC50 [4] [µM]	IC50 (MCF7) [µM]	IC50 (MIA PaCa-2) [µM]	EC50 (Influenza A virus H3N2) [µM]	EC50 (Human alphaherpesvirus 3) [µM]	EC50 (Coxsackievirus B4) [µM]
CCCCC#Cc1cn(C/C=C\CN2C(=O)c3ccccc3C2=O)c(=O)[nH]c1=O	82	100	28	41	17	33	≥ 50	109	≥ 50	45	> 100			
CCCCc1ccc(C#Cc2cn(C/C=C\CN3C(=O)c4ccccc4C3=O)c(=O)[nH]c2=O)cc1	> 100	23	17	31	40	85	> 10		> 10	43	56			
O=C1c2ccccc2C(=O)N1C/C=C\Cn1cc(C#CCCc2ccccc2)c(=O)[nH]c1=O	> 100	168	> 100	146	> 100	> 100	≥ 50		35	> 100	> 100			
CCCCCC#Cc1cn(C/C=C/CN2C(=O)c3ccccc3C2=O)c(=O)[nH]c1=O	58	> 500	40	> 500	9	91	> 50	> 500	> 50	44	60			
CCCCCCCCC#Cc1cn(C/C=C/CN2C(=O)c3ccccc3C2=O)c(=O)[nH]c1=O	87	> 250	53	> 250	43	> 100	> 50	> 250	> 50	66	> 100			
O=C1c2ccccc2C(=O)N1C/C=C/Cn1cc(C#CCCc2ccccc2)c(=O)[nH]c1=O	11	38	31	39	7.3	29	≥ 10	44	≥ 10	13	27			
CCCCc1ccc(C#Cc2cn(C/C=C/CN3C(=O)c4ccccc4C3=O)c(=O)[nH]c2=O)cc1	> 100	31	40	29	9.1	94	> 10	42	> 10	44	79			
CCCCC#Cc1cn(C/C=C/CN2C(=O)c3ccccc3C2=O)c(=O)[nH]c1=O	> 100	192	35	171	7.9	89	≥ 50	236	≥ 50	8.8	77			
Cc1ccc(C#Cc2cn(C/C=C\CN3C(=O)c4ccccc4C3=O)c(=O)[nH]c2=O)cc1	> 100	238	> 100	266	68	> 100	> 250		> 250	> 100	> 100	20		
O=C1c2ccccc2C(=O)N1C/C=C\Cn1cc(C#Cc2ccc(Br)cc2)c(=O)[nH]c1=O	> 100	80	47	89			> 50	448	10	> 100	> 100			
CCCCCc1ccc(C#Cc2cn(C/C=C\CN3C(=O)c4ccccc4C3=O)c(=O)[nH]c2=O)cc1	> 100	102	> 100	30	18	> 100	> 2	28	> 2	> 100	> 100		8.7	
CCCCCCCCC#Cc1cn(C/C=C\CN2C(=O)c3ccccc3C2=O)c(=O)[nH]c1=O	67	39	49	36		59	> 50	45	> 50	64	68	2.5		
CCCCCCC#Cc1cn(C/C=C/CN2C(=O)c3ccccc3C2=O)c(=O)[nH]c1=O	32	28	40	35	14		≥ 10	43	≥ 10	24	30			
CCCCCc1ccc(C#Cc2cn(C/C=C/CN3C(=O)c4ccccc4C3=O)c(=O)[nH]c2=O)cc1	30	23	25	17	4.3	27	3.1	39	14	5.6	26			12
O=c1[nH]cc(F)c(=O)[nH]1 [FLUOROURACIL]	8.7		10	20	9.2			0.69			6.5			
